Bioassay records (PubChem)
UBC9 SUMO inh = blocks human SUMOylation mediated by UBC9 | HTRF SUMOylation assay, SAE1/SAE2 + UBC9, in vitro | inhibition, % at 35 µM | AID 2006 | 290,000 tested, 0.36% active; in the data active means inhibition above about 50%, passing the limit was not always enough; inconclusive means no clear call, values can overlap the other calls
Target sequence (P63279 whole entry, looked up): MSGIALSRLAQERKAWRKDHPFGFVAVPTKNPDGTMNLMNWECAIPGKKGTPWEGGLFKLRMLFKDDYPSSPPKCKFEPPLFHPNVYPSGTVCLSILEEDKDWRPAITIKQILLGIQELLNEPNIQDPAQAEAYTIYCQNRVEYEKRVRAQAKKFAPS
pCIP destab = compounds decreasing mouse p/CIP protein stability; F442A p/CIP-EGFP cells, EGFP fluorescence, 16 h; AID 1984; decrease of EGFP signal, % at 10 µM; 290,000 tested, 0.01% active; Q05BA5;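 active means EGFP signal decrease of at least 30% at 10 µM or well 3 SD below plate mean, unless failing retest; inactive means the rest, including hits failing retest or dose response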
Fh CTSL1 inh = blocks F. hepatica cathepsin L1 in PFM18AAP counter-screen | recombinant F. hepatica cathepsin L1, Z-Leu-Arg-MCA fluorescence | AID 1906 | 300,000 tested, 0.49% active | inhibition, % at 5.96 µM;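 active means inhibition above the mean of all tested compounds plus 3 SD, set per screening campaign, cut at about 17% in these data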;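 further: 0% = plate median of test compound wells and 100% = 1 µM Z-Phe-Ala-diazomethylketone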
VIM-2 inhibitor = blocks Pseudomonas aeruginosa VIM-2 metallo-beta-lactamase | 290,000 tested, 0.89% active | purified VIM-2, nitrocefin hydrolysis, epi-absorbance fluorescence | inhibition, % at 5.6 µM;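 active means inhibition above the mean of all tested compounds plus 3 SD, cutoff set per screening run, cut at about 7.5% in these data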;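 further: red hydrolysis product quenches plate fluorescence so inhibitors raise well fluorescence; 0% = enzyme with DMSO and 100% = DMSO without enzyme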
IMP-1 inh = blocks Pseudomonas aeruginosa IMP-1 metallo-beta-lactamase. purified IMP-1, nitrocefin hydrolysis, epi-absorbance fluorescence. inhibition, % at 5.6 µM. 290,000 tested, 0.45% active;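 active means inhibition above the mean plus 3 SD of all compounds in the same screening run, cut at about 4.5% in these data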;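 further: 0% = IMP-1 with DMSO and 100% = DMSO wells lacking enzyme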
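Assay system: purified IMP-1; Quantity: IMP-1 0.2 nM before substrate addition; Medium: HEPES buffer pH 7.1 with ZnSO4 and Brij 35; Incubation: 15 min enzyme–compound preincubation, then 25 min nitrocefin reaction, 25 °C; Signal: fluorescence quenching readout, ex 480/em 530 nm; Controls: DMSO with and without IMP-1; Repeats: singlicate testing.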
T cell modulator = T cell immune modulators affecting CD8 T cell-vesicle binding | 2C CD8+ T cell-vesicle binding, flow cytometry; hits give low values | response (vesicle binding), % at 7 µM | 330,000 tested, 0.068% active | AID 2052;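 active means response, share of CD8 T cells binding vesicles, and their 90th percentile fluorescence all below set limits, cut at about 80% in these data, passing the limit was not always enough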;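 further: values below 100% mean blocked vesicle binding to the CD8+ T cells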
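Test system: purified 2C TCR transgenic mouse naive CD8+ T cells. Probe or stimulus: QL9-peptide-loaded Drosophila micro-vesicles bearing Ld, ICAM-1 and B7-1. Incubation: binding step 1.5 h, 37 °C, antibody labelling 20 min, ice. Measured by: flow cytometry of vesicle-bound cells.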
VIM-2 confirm = VIM-2 inhibition, confirmation assay; 200 tested, 73% active; inhibition, % at 5.6 µM; purified VIM-2 enzyme, nitrocefin absorbance; AID 1860; shares compounds with IMP-1 inh; in the data active means inhibition above about 8%;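 further: 0% = enzyme with vehicle and 100% = no enzyme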
TEM-1 inh 2 = blocks E. coli TEM-1 beta-lactamase, VIM-2 IMP-1 counter-screen; 200 tested, 50% active; nitrocefin absorbance inhibition; AID 2184; inhibition, % at 5.6 µM; shares compounds with IMP-1 inh; in the data active means inhibition above about 0.66%
Target sequence (P62593 whole entry, looked up): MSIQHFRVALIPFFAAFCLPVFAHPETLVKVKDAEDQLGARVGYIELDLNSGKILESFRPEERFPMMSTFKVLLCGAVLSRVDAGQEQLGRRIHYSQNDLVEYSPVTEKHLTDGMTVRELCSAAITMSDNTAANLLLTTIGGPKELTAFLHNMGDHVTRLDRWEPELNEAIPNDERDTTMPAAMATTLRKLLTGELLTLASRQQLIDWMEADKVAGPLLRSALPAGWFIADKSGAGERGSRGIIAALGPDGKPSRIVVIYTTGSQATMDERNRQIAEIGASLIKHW
IMP-1 confirm = confirmation of P. aeruginosa IMP-1 metallo-beta-lactamase inhibitors; inhibition, % at 5.6 µM; 200 tested, 60% active; purified IMP-1 enzyme, absorbance substrate hydrolysis; AID 2189; shares compounds with IMP-1 inh; in the data active means inhibition above about 4.9%;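 further: 0% = enzyme with vehicle and 100% = vehicle without enzyme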
* marks the source's active call; other numbers are inactive results; i = inactive; ? = inconclusive; . = no result shown. Shown are actives, neighbours in structure and some others; about 1.9% of the full set was active somewhere.

SMILES	UBC9 SUMO inh	pCIP destab	Fh CTSL1 inh	VIM-2 inhibitor	IMP-1 inh	T cell modulator	VIM-2 confirm	TEM-1 inh 2	IMP-1 confirm
CCCCn1c(=O)[nH]c2nc3cc(N)ccc3nc2c1=O	98*	-41	1	19*	17*	208	22*	31*	18*
CCOc1ccc(/C=C2\CCCc3c2nc2ccccc2c3C(=O)O)cc1OC	29	-116	3	38*	29*	225	37*	56*	28*
N#CC(C#N)=C1C=C2C=C(N3CCCCC3)CCC2CC1 (stereo not given)	-2	-351	8	48*	58*	511	62*	87*	58*
COc1ccc(N(C)C(=O)Cc2c(C(=O)O)n(C)c3ccccc23)c(OC)c1	-5	4	6	-3	-2	444	.	.	.
Cc1c(C=N)c(O)n(C)c(=O)c1C#N	33	0	6	-1	-2	596	.	.	.
CCOC(=O)c1c(C)n(-c2ccc(C)cc2)c2c(C(C(C)=O)C(=O)O)c(Br)c(O)c(O)c12 (stereo not given)	-15	-4	7	7	5.4*	363	-1	-5	-4
CCN(CC)c1ccc2c(-c3ccc(S(=O)(=O)O)cc3S(=O)(=O)[O-])c3ccc(=[N+](CC)CC)cc-3oc2c1	?	-498	6	104*	104*	744	85*	150*	80*
CCN(Cc1ccncc1)C(=O)C1CCC(=O)N(Cc2ccc(Cl)cc2)C1 (stereo not given)	40	21	-3	0	-1	243	.	.	.
O=C(NCC1(c2ccccc2)CCCC1)c1ccc(Br)cc1	-3	-6	-2	0	-2	305	.	.	.
O=S(=O)(CC(CN1CCCCC1)N1CCCCC1)c1ccc2ccccc2c1 (stereo not given)	0	-3	.	-1	-4	.	.	.	.
CCOc1ccc(NC(=O)c2c(NC(=O)CN3CCN(C)CC3)sc3c2CCC3)cc1	13	-9	1	9.6*	4.7*	243	16*	-3	2
Nc1ccc2nc3c(=O)n(C4CCCCC4)c(=O)[nH]c3nc2c1	61*	-169	2	21*	24*	382	23*	30*	16*
CCN1/C(=C/C=C/c2oc3ccc4ccccc4c3[n+]2CC)Oc2ccc3ccccc3c21	90*	-667	0	13*	33*	i	9.9*	18*	14*
COc1cc(/C=N/N2C(=O)CSC2=S)ccc1O	-6	4	11	-5	-2	i	.	.	.
COc1ccc(/C=C2\CCCc3c2nc2ccccc2c3C(=O)O)cc1OC	33	-66	3	16*	17*	268	23*	39*	19*
CCOc1cc(C(=O)Oc2cc(C)[nH]c(=O)c2[N+](=O)[O-])cc(OCC)c1OCC	14	-2	3	-3	-1	263	.	.	.
O/C=c1\ccc2cccc3nc(C(F)(F)F)nc1c23	20	-142	13	21*	6.8*	434	33*	5.0*	11*
COc1ccc(NC(=O)COC(=O)c2cc(Cl)ccc2O)cc1S(=O)(=O)N1CCCCC1	.	.	.	.	.	236	.	.	.
Cc1cc(C(=O)CCC(=O)NCC2COc3ccccc3O2)c(C)s1 (stereo not given)	.	.	-1	.	.	591	.	.	.
C=CC(C)(C)c1c2occc2c(O)c2ccc(=O)oc12	.	.	.	.	.	i	.	.	.
CC(C)CNc1nnnc2c1sc1nc(N3CCOCC3)c3c(c12)CC(C)(C)SC3	9	11	3	1	0	568	.	.	.
CCN(CC)C(=O)Cn1cc(C(=O)C(=O)NCCCN2CCCCC2)c2ccccc21	10	4	-2	-2	-4	372	.	.	.
CCCCN(C)C1=CC2=CC(=C(C#N)C#N)CCC2CC1 (stereo not given)	10	-346	1	30*	43*	576	53*	79*	50*
CN1CCS/C1=C/C=C1\SC(=S)N(CC(=O)O)C1=O	-8	-133	8	9.6*	6.8*	308	8	-7	2
CCCc1cc(C(N)=S)ccn1	9	3	-5	8	4.8*	658	3	-1	0
SMILES	UBC9 SUMO inh	pCIP destab	Fh CTSL1 inh	VIM-2 inhibitor	IMP-1 inh	T cell modulator	VIM-2 confirm	TEM-1 inh 2	IMP-1 confirm
Cn1nc(C(=O)NCCN2CCOCC2)c2ccccc2c1=O	1	-17	3	-5	-1	321	.	.	.
CC(=O)c1cccc(S(=O)(=O)NCC2CCCCC2)c1	-14	4	-3	-2	-3	186	.	.	.
COC(=O)c1sccc1NC(=O)c1ccc(C#N)cc1	-10	2	1	16*	32*	.	14*	0	22*
Cn1cc(/C=C(\C(=O)O)C(C(=O)O)=C2CCCCC2)c2ccccc21	-2	34	0	9.5*	11*	258	13*	0	10*
Oc1sc(C=Nc2ccccc2)c2ccccc12	9	-97	2	17*	15*	469	23*	0	4
O=C(O)Cn1cc(C(=S)N2CCCCC2)c2ccccc21	14	0	-3	9.2*	5.0*	359	-3	-6	-4
CCOC(=O)C1=C(COC(=O)COc2ccc(OCC)cc2)NC(=O)NC1C (stereo not given)	.	.	-7	.	.	i	.	.	.
CCCCNC(=O)C1CC(=O)N(CCc2ccccc2)C1 (stereo not given)	-8	-4	-3	-1	-3	87	.	.	.
O=C(c1cnn2c(C(F)F)cc(-c3ccccc3)nc12)N1CCCCC1c1cccnc1 (stereo not given)	15	-7	7	-3	-5	325	.	.	.
COc1ccccc1-n1c(SCC(=O)OC(C)C)nc2cccnc21	20	-10	-1	16*	38*	600	0	-2	-1
CS(=O)(=O)CCC(C(=O)Nc1ccc2c(c1)OCO2)N1Cc2ccccc2C1=O (stereo not given)	9	5	5	-1	-4	594	.	.	.
CCOC(=O)[C@@H]1[C@H]2COc3ccc(Br)cc3[C@H]2N2C(=O)N(c3ccc(C(F)(F)F)cc3)C(=O)[C@]12C	.	.	.	.	.	290	.	.	.
COc1cccc(-c2cc(C(F)(F)F)nc(N3CCOCC3)n2)c1	9	-11	-3	-5	-4	197	.	.	.
O=C(Cc1ccccc1)Nc1ccccc1Oc1ccccc1	-5	-5	-3	-3	-2	215	.	.	.
Cc1[nH]c2ccccc2c1CCC(N)=O	4	-1	1	-1	0	252	.	.	.
